Assay results as given in the EternaBench riboswitch data.

Test system: MS2 coat protein
Assay: apparent Kd, MS2 coat protein; higher = weaker binding; RNA-MaP array; FMN 200 µM where present
Outline: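 Stalled E. coli RNA polymerase produced the designs on Illumina sequencing-chip clusters. SNAP-549-labelled MS2 coat protein was added from 0.7 or 1.5 nM, doubling to 3 µM, without and then with constant ligand, in 100 mM Tris-HCl pH 7.5, 80 mM KCl, 4 mM MgCl2, BSA, DTT, yeast tRNA and Tween-20. The apparent Kd is the median of filtered per-cluster fits of green signal normalised to red-channel RNA signal and control-cluster median Fmax.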

[1] = designed as: OFF switch for flavin mononucleotide, no ligand
[2] = ligand present: flavin mononucleotide, designed as: OFF switch for flavin mononucleotide
[3] = designed as: ON switch for flavin mononucleotide, no ligand
[4] = ligand present: flavin mononucleotide, designed as: ON switch for flavin mononucleotide

| Sequence | apparent Kd [1] [nM] | apparent Kd [2] [nM] | apparent Kd [3] [nM] | apparent Kd [4] [nM] |
| --- | --- | --- | --- | --- |
| AAAUCUUACGAAGGAUAUACAAACAUGAGGAUCACCCAUGUGUGUUUCGUGUUACUGAAAUUCGGGUAGAAGGUCGUAGACAUA | 27.7 | 19.2 | – | – |
| CCUUAAAUUGUAAGGAUAUUAAAGCUGCUGAGUUAUAAGAAGGUACAUGAGGAUCACCCAUGUUCGGCAGGGUC | 17.8 | 18.4 | – | – |
| GUUGCACAAGUUAACAUGAGGAUCACCCAUGUCAAAAGACAUGAGGAUAUGGAGCUGAAGAUUAUCCAGAAGGCAUAAUGCUAA | – | – | 460 | 158 |
| CUCAUGUGAGGAUAUGCUGCUCGUCACGAAAGUGAUGAGUAGCAGAAGGUACAUGAGGAUCACCCAUGUAAAUA | 98.9 | 18.8 | – | – |
| AGGCUCACAGGAUAUCUCCACGGUAACAUGAGGAUCACCCAUGUCUCAUUUUCUCGUGCAAGAGAAGGGUGAGCGG | 435 | 455 | – | – |
| CCAGCCGUUCAAGGAUAUGACAUGAGGAUCACCCAUGUGAAGUCGAACAUUGAUGCACACCUUAGUCAGAAGGUGGAUGGGUCU | 30.9 | 96.5 | – | – |
| UGAUAGCACAGAGGAUAUGCGUUGUGUUCUCUCUACAUGAGGAUCACCCAUGUAGAAGGCUGUGCUAUCUAAGUCGGAAACGAU | 8.81 | 36.9 | – | – |
| GUGUAGAUAGGAUAUGCUGGAAUCUAGCGAAGCUAGGUUCCACAUGAGGAUCACCCAUGUAGAAGGGUCUACAC | 200 | 54 | – | – |
| CUUUAGUCAGGAUAUACAUGAGGAUCACCCAUGUAAAAUUUUAAUUUAAUUUUAAGGUGUAGAAGGGACCACCC | 33.4 | 29.3 | – | – |
| CUGGGAUAGUGGGAUAGGGUUGCCAGAAGGGUCUACAUGAGGAUCACCCAUGUGGGUCCGAGUGGACAGGAUAUGGCGUCCGUA | 12.6 | 45.3 | – | – |
| GCGUACAUAUCAGGAUAUCAUUGAAUGGAUUAACUCAGUGAAUACAUGAGGAUCACCCAUGUUCUUGAGAAGGGAUUACUACGC | 21 | 96.5 | – | – |
| GUUUGUUAUUAGAAGGUGCCAGCGAGAGCUGCACAUGAGGAUCACCCAUGUUGUCGGUGACGACGCAAGGAUAUGGUGGUGGAU | – | – | 715 | 169 |
| GGUGCACGCACAGGAUAUCCGGCGAAGCUCGUCGGAGAAGGGUGACAUGAGGAUCACCCAUGUACGUGCAACCCAGUUUGAGAG | – | – | 85.2 | 31.4 |
| ACAUUUAUAUCAGGAUAUACAAUACAAUGAUUAGUAGAAGGGAUUAUUACAUGAGGAUCACCCAUGUCAUGUGUCAUAAUAACC | 27.6 | 24.1 | – | – |
| GGAUCGAAUGUGAGGAUAUACCACUGGAUACAGUGGUAGAAGGCACAUGAGGAUCACCCAUGUCCUUACGAUCC | 96.5 | 319 | – | – |
| GGGUGAGCUCAAGGAUAUCCAAAAUGGUUACAUGAGGAUCACCCAUGUCCAGGCGAAUAAAGGCCGGAGAAGGUGAGGGCCCUC | – | – | 60.2 | 156 |
| GGUCCAUCAUGAGGAUAUGGCACCUUAUUGGUGCCAGAAGGCAUGUGUAUACACAUGAGGAUCACCCAUGUAAUAAAUUGGACC | – | – | 144 | 22.2 |
| GCCAAUAAGAUUGGCACCGGCGCGCAGGAUAUGCUGGCCUACAUGAGGAUCACCCAUGUCUAAAUGCAGAAGGGUGAGCUGAGC | – | – | 444 | 82.4 |
| AGGUAACAUGAGGAUCACCCAUGUCAGGAUAUCAUGAAGAUUAGAUUAGAGGAGAGGUUGAGAAGGGACUAUAU | 55.6 | 49.5 | – | – |
| AUCUUGUCAGGAUAUCUGACAAGUGACGAAAGUCACAGUUCAGAGAAGGUACAUGAGGAUCACCCAUGUAGAAC | 19.4 | 19.2 | – | – |
| UUUUAACAUGAGGAUCACCCAUGUGAGGAUAUCGAAAUUUAUAUUAAUAUUAAUUAUUCGAGAAGGCACAUUUU | 119 | 126 | – | – |

| Sequence | apparent Kd [1] [nM] | apparent Kd [2] [nM] | apparent Kd [3] [nM] | apparent Kd [4] [nM] |
| --- | --- | --- | --- | --- |
| GCACUGGAUGUAGGAUAUCAGGACGAUAAGUCCUGAGAAGGACAUGAGGAUCACCCAUGUGCUCAAUAACCAGUGCAUAAUAUA | 14.5 | 20.3 | – | – |
| ACUUCACAUGAGGAUCACCCAUGUCAGGCCGGACUAGGAUAUUAUCAUGCAGCGUGACCGUGAGAAGGAGUUGGAU | – | – | 110 | 114 |
| AAUUUCAGAAGAGGAUAUUGACAUGAGGAUCACCCAUGUAUUUGGGAAUGUUUACUGAAUUCUUACAAGAAGGUUUACGAACUU | 98 | 79.7 | – | – |
| UGGUUGUCAGGAUAUUGGGUUUUUAACUUUAGUUUUAUAUUCGAGAAGGGACAUGAGGAUCACCCAUGUUACGU | 32.7 | 37.6 | – | – |
| GUAGCUAUCGGAGGAUAUUCAAUAUACAUGAGGAUCACCCAUGUUAAAGUGGGAGAAGGCCGAUAGCUACAAGAGCGAAAGCUC | – | – | 13.6 | 6 |
| GCACGAGACUAAGGAUAUGGAGUGUCAACAUUAAACAUGAGGAUCACCCAUGUAAAGAGUACGAUUCAGAAGGUAGAGACGUGC | – | – | 59.1 | 22.8 |
| GUCAGCUCGUGAGGAUAUACAACACUGCUUCGGCAGUGUAUUAAGAUCACAUGAGGAUCACCCAUGUAGAAGGCACGAGCCGAU | 14.3 | 271 | – | – |
| GAUCAGCUUGUGAGGAUAUCCGGGCAUAAAGGCUAGGAGAAGGUACAUGAGGAUCACCCAUGUAGAGUCCUGGG | 47.9 | 58.9 | – | – |
| AGGAGAAAUGUAGGAUAUGGGCAUAUAUAUGGGCAAAGCGCAUAUAUAUGCCCAGAAGGACAUGAGGAUCACCCAUGUUUCCCU | 12.5 | 13.6 | – | – |
| AGAUGUACAGCGAUAUGAUCGAGAGAUCAUGUCGCUGAAUUUAGAAGGACAUGAGGAUCACCCAUGUAGGAUAUGGGUGUAAUA | – | – | 80.8 | 72.8 |
| AUAUGAUAGAUAGGAUAUACAGUGGAUUUAUAAGUAGAAGGAUCAAGUGGGAAUUAUACAUGAGGAUCACCCAUGUUUUUGGAU | – | – | 68.2 | 45.8 |
| AAAACACAUGAGGAUCACCCAUGUAUCUGGACCAUAGGAUAUCCGCGCCCACUAGGGUGUGGAGAAGGGUGAGCCC | – | – | 204 | 245 |
| AGAAAACGAGGAUAUACGUGCAUAUUCUCGCCCAAUGGGCAACAUGAGGAUCACCCAUGUAGAAGGCGUAAAGA | 37.4 | 71.7 | – | – |
| UUUUAACAUGAGGAUCACCCAUGUGAGGAUAUCGAAAUUUAUAUUAAUAUUUAUAAAUCGAGAAGGCACAUUUU | 135 | 124 | – | – |
| GGAUGUCAAAGACAUCCAUAACGAACAUGAGGAUCACCCAUGUAGGAUAUGCUACUCAAAGAGUAGCAGAAGGACAUGUGUCUU | 30.3 | 150 | – | – |
| AGGUCAACCACAGGAUAUGGCUAGCAUAGCUAGCCAGAAGGGUGGUCGUUGCCAUGUAAAUACAUGAGGAUCACCCAUGUAUCC | – | – | 190 | 49.5 |
| AGUAAGAUGCAGAAGGUGUCAGCGAGAGCUGCGACAUGAGGAUCACCCAUGUACACGUGAGUGUACAAGGAUAUGCAUCUUACA | – | – | 1090 | 431 |
| GUACUAAAGCUUUGCUUUAGUCGUACAUGAGGAUCACCCAUGUAGGAUAUGGUAGGCUUUGCUUACUAGAAGGAUAGAGUGAUC | 110 | 36.1 | – | – |
| UCUCGAUGUGUAGGAUAUCUGACCACUAUGACAAGAGAAGGGCACAUGAGGAUCACCCAUGUGGAGGACCACUGGUUCAGAUUA | 40.9 | 51 | – | – |
| CGUAAGAUGCAGAAGGUGUUAGCUAGAGCUACGACAUGAGGAUCACCCAUGUACUAGAAACAGUACAAGGAUAUGCAUCUUACU | – | – | 18.4 | 6.25 |
| GAAUACACCCGACGGGUGUCCGGCAAGGAUAUGAUGAGGGCGAUGCUACAUGAGGAUCACCCAUGUCAGAAGGUGCCCUCCAGG | 6.59 | 7.19 | – | – |
